Experimental data reported in ChEMBL document CHEMBL4387702, “Design and synthesis novel di-carbonyl analogs of curcumin (DACs) act as potent anti-inflammatory agents against LPS-induced acute lung injury (ALI)” (Eur J Med Chem, 2019).

Key:
Format in all cases: ADME, organism-based
Details in all cases: in vivo
[1] = Oral bioavailability in Sprague-Dawley rat at 50 mg/kg measured up to 24 hrs by LC-MS/MS analysis
Outline: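 The rat oral and intravenous plasma profiles (n = 5, tail sampling to 24 h, UHPLC-MS/MS) were used. Oral bioavailability was calculated as F = (AUC p.o × Dose i.v)/(AUC i.v × Dose p.o).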

[2] = AUC (0 to t) in Sprague-Dawley rat at 5 mg/kg, iv by UHPLC-MS/MS analysis
Outline: (§1)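 Male Sprague-Dawley rats (250 ± 20 g) fasted overnight with free access to water, n = 5 per route. Intravenous dose was 5 mg/kg; the intragastric dose is printed as 20 mg/kg in the methods and 50 mg/kg in the table. Tail blood was taken at 0.083, 0.25, 0.5, 1, 2, 4, 6, 9, 12 and 24 h. Samples were centrifuged (12000 rpm, 10 min), deproteinized with 2 volumes of acetonitrile, re-centrifuged and quantified by UHPLC-MS/MS.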

[3] = AUC (0 to infinity) in Sprague-Dawley rat at 50 mg/kg, po by UHPLC-MS/MS analysis; parameters: dose 50 mg/kg, time infinity, route oral; outline: as §1
[4] = AUC (0 to infinity) in Sprague-Dawley rat at 5 mg/kg, iv by UHPLC-MS/MS analysis; parameters: dose 5 mg/kg, route intravenous, time infinity; outline: as §1
[5] = MRT (0 to t) in Sprague-Dawley rat at 5 mg/kg, iv by UHPLC-MS/MS analysis; outline: as §1
[6] = Half life in Sprague-Dawley rat at 50 mg/kg, po by UHPLC-MS/MS analysis; outline: as §1
[7] = Half life in Sprague-Dawley rat at 5 mg/kg, iv by UHPLC-MS/MS analysis; outline: as §1
[8] = Tmax in Sprague-Dawley rat at 50 mg/kg, po by UHPLC-MS/MS analysis
Outline: (§2)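 Male SD rats (250 ± 20 g), fasted overnight with water ad libitum, dosed intravenously or intragastrically, n = 5. Tail blood taken at 0.083, 0.25, 0.5, 1, 2, 4, 6, 9, 12 and 24 h post-dose and centrifuged 12000 rpm, 10 min. Supernatant mixed with 2 volumes acetonitrile, vortexed and re-centrifuged. Drug measured by UHPLC-MS/MS; PK parameters derived from time-concentration data.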

[9] = Tmax in Sprague-Dawley rat at 5 mg/kg, iv by UHPLC-MS/MS analysis; outline: as §2
[10] = Apparent volume of distribution during terminal phase in Sprague-Dawley rat at 5 mg/kg, iv by UHPLC-MS/MS analysis; outline: as §1
[11] = Cmax in Sprague-Dawley rat at 5 mg/kg, iv by UHPLC-MS/MS analysis; parameters: dose 5 mg/kg, route intravenous; outline: as §1

bioavailability [1]: 26.6%
AUC(0-t) [2]: 0.0344 µg·h/mL
AUC [3]: 0.3256 µg·h/mL
AUC [4]: 0.1224 µg·h/mL
MRT last [5]: 11.3 h
t1/2 [6]: 6.7 h
t1/2 [7]: 0.2 h
Tmax [8]: 3.3 h
Tmax [9]: 6 min
Vz/F [10]: 59.5 L/kg
Cmax [11]: 0.0164 µg/mL
Compound: COc1cc(/C=C/C(=O)N2CCC/C(=C\c3cc(OC)c(OC)c(OC)c3)C2=O)ccc1OC(C)=O
